Source: PubChem BioAssay
Bim-Bfl-1: disrupts Bim binding to human Bfl-1; hit rate 0.12% among 190,000; inhibition, % at 10 µM; Bead-based flow cytometry, Bim-Bfl-1 binding inhibition;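 further: 0% = wells without compound plus tracer and 100% = blocker peptide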
Bim-Bcl-2: inhibitors of Bim-Bcl-2 interaction, human. Bead-based flow cytometry, Bim peptide-Bcl-2 binding. hit rate 0.06% among 190,000. P10415. AID 950. inhibition, % at 10 µM; in the data active means inhibition above about 40%;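 further: 0% = no compound wells with probe peptide and 100% = reference peptide inhibitor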
Target sequence (P10415 whole entry, looked up): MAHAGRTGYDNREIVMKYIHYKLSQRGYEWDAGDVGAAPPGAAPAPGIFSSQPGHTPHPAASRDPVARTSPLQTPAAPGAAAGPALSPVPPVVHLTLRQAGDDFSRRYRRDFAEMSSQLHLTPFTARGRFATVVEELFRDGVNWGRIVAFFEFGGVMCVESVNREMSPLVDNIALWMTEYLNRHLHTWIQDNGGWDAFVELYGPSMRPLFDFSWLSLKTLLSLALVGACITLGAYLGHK
Rad51 HR inh: blocks human Rad51 in homologous recombination. Q06609. inhibition, % at 10 µM. hRad51 DNA strand exchange, fluorescence dequenching. AID 1385. hit rate 0.085% among 200,000;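 active means inhibition above 40% at the single screening dose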;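 further: 0% = DMSO control wells and 100% = blanks with heterologous ssDNA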
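Test system: preformed human Rad51 ssDNA filaments. Compound dosing: single dose, 10 µM final compound. Incubation: filaments 15 min 37 °C, then compound 30 min. Technique: FRET fluorescence dequenching, excitation 485 nm, emission 520 nm. Read-out basis: percent inhibition from fluorescence, normalised to plate control and blank means. Benchmarks: plate controls and plate blanks.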
Bim-Bcl-B: inhibitors of Bim-Bcl-B interaction, human; Q9HD36; bead-based flow cytometry, Bim peptide-Bcl-B binding; inhibition, % at 10 µM; hit rate 0.073% among 190,000; AID 951;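 further: 0% = tracer peptide without compound and 100% = reference inhibitor peptide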
Bim-Bcl-W: inhibitors of Bim-Bcl-W interaction, human | Q92843 | bead-based flow cytometry, Bim peptide-Bcl-W binding | inhibition, % at 10 µM | hit rate 0.02% among 190,000 | AID 952;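 further: 0% = bound tracer without compound and 100% = peptide blocker; higher means less fluorescent Bim peptide bound to Bcl-W beads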
Target sequence (Q92843 whole entry, looked up): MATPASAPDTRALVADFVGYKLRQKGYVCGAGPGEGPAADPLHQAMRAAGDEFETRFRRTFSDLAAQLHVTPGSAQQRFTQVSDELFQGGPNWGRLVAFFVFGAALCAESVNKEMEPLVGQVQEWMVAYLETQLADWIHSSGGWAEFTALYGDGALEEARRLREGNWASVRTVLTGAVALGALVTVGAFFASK
Bim-Bcl-XL: inhibitors of Bim-Bcl-XL interaction, human. Q07817. Bim peptide-Bcl-XL binding, bead flow cytometry, fluorescence. inhibition, % at 10 µM. hit rate 0.04% among 190,000. AID 1007
The depositor's hits bear a star; / = no result given. The list is not random: actives were taken first. Their share in the collection is about 0.23%. Unless noted, no stated cut-off is given here; in the data, active means inhibition above about 40%.

SMILES	Bim-Bfl-1	Bim-Bcl-2	Rad51 HR inh	Bim-Bcl-B	Bim-Bcl-W	Bim-Bcl-XL
O=C(Oc1ccc(-c2cnc3ccccc3n2)cc1)c1cc([N+](=O)[O-])ccc1Cl	0	-7	-1	-9	1	-1
COc1ccc(OC)c(NC(=O)CCCN2C(=S)NC(C)(C)CC2C)c1 (stereo unspecified)	50*	43*	4	54*	42*	49*
CCOC(=O)CN1C(=O)N[C@@H](CCc2ccccc2)[C@@H](C(=O)OC)[C@H]1C	/	/	53*	/	/	/
CCOc1ncccc1C(=O)OC(C)C(=O)Nc1ccc(CC)cc1 (stereo unspecified)	18	50*	-4	55*	0	1
O=S(=O)(Nc1nc2ccccc2nc1NCC1CCCO1)c1cccc(Cl)c1 (stereo unspecified)	/	/	-14	/	/	/
COc1cc(NC(=O)c2c(F)c(F)c(F)c(F)c2F)c(OC)cc1Cl	-5	-6	2	-7	-2	-6
O=C(NCCCO)Nc1ccc2nc(-c3ccco3)c(-c3ccco3)nc2c1	65*	46*	/	28	46*	29
Cc1ccc(S(=O)(=O)NN2C(=O)c3ccccc3NC2C)cc1 (stereo unspecified)	0	0	5	-3	-3	-5
Brc1ccc2ncnc(Nc3ccc(N4CCOCC4)cc3)c2c1	5	5	4	48*	7	3
Cc1cc[n+]2cc(-c3cccc([N+](=O)[O-])c3)c(-c3cccc([N+](=O)[O-])c3)cc2c1	10	12	-43	43*	14	8
CCOC(=O)CN1C(=O)N[C@@H](c2ccccc2)[C@@H](C(=O)OC)[C@H]1C	/	/	2	/	/	/
Cc1ccccc1-c1oc(C)c(C)[n+]1[O-]	-8	-6	5	-10	-5	-5
NC(=O)NC(=O)COC(=O)c1cccc(S(=O)(=O)N2CCCCCC2)c1	/	/	46*	/	/	/
NC(=S)NC(=O)/C=C/c1ccccc1	-7	-7	41*	-11	-9	-10
Cc1cccc(OCCSc2nc(N)cc(N)n2)c1	/	/	-2	/	/	/
COc1ccc(NC(=O)CCCn2c(=O)c3sccc3n(Cc3ccc(C)cc3C)c2=O)cc1	1	-1	24	-6	-2	-1
CN(C)C(CNC(=S)Nc1cccc(Cl)c1)c1cccnc1 (stereo unspecified)	-5	-3	6	-8	-3	-6
Cc1ccc(NC(=O)CC2S/C(=N/N=C/c3c[nH]c4ccccc34)NC2=O)cc1 (stereo unspecified)	42*	25	/	27	28	33
Nc1ccc(N2CCCCCC2)cc1	43*	19	-12	10	30	6
O=C(Cn1cncc1-c1ccc([N+](=O)[O-])cc1)Nc1ccccc1F	42*	34	-9	25	14	15
c1nc2n(n1)C1=C(CCCC1)C1(CCCCC1)N2	-2	1	0	-2	0	0
O=C(CNC(=O)c1ccc(S(=O)(=O)N2CCCC2)cc1)N/N=C/c1ccc(Cl)cc1Cl	9	13	5	50*	7	6
Cc1ccc(C(=O)NCc2ccccc2)cc1Br	-1	-6	/	-7	0	-5
O=C(Cc1ccccc1)N/N=C/c1cccn1-c1ccc([N+](=O)[O-])cc1	21	31	-11	50*	26	25
CCOc1ccc2noc3c2c1C(=O)c1ccccc1-3	3	0	-5	2	3	3
SMILES	Bim-Bfl-1	Bim-Bcl-2	Rad51 HR inh	Bim-Bcl-B	Bim-Bcl-W	Bim-Bcl-XL
Cc1ccc(NC(=O)CSc2nc3ccccc3c(=O)n2CCCN2CCCCC2)cc1Cl	25	62*	-24	71*	29	26
C=CCSc1nnc(CNC(=O)c2ccccc2C)n1C(C)C	-6	-1	-2	-2	-2	0
Cc1ccc(CNC(=O)CSc2nc3c(sc4ccccc43)c(=O)n2CCCN2CCCC2)cc1	-3	-4	43*	-6	-6	-2
Cc1ccc(CNC(=O)CCCC(=O)Nc2cc(C)on2)cc1	-7	-3	-1	-8	-4	-4
CC1Cc2ccccc2N1C(=O)c1ccc(N2CCCCC2)c([N+](=O)[O-])c1 (stereo unspecified)	-3	-3	-1	-2	-1	-2
COCc1ccc(CN2CCCC(CO)(Cc3ccccc3)C2)o1 (stereo unspecified)	-8	-1	9	-2	0	0
